Here are results for ten compounds from ChEMBL document CHEMBL4257587 (J Med Chem, 2018).

Molecules are shown by their SMILES. Values after ≈ are worked out from the molar mass of the structure shown. Active and inactive are the calls of the source. Bounds are passed on as bounds.

Series [1] has as its system HepG2. Nature of the series: Cytotoxicity against human HepG2 cells assessed as effect on mitochondrial membrane potential after 48 hrs by TMRM-staining based cell health assay. It is filed as ADME. Particulars: HepG2, 48 h.
Series [2] relates to Mycobacterium tuberculosis. Nature of the series: Antimycobacterial activity against Mycobacterium tuberculosis H37Rv ATCC 25618 after 6 days by resazurin-based assay. In kind it is functional. The settings on record: H37Rv ATCC 25618, 144 h.
Series [3] can be described thus: Intrinsic clearance in human liver microsomes at 0.5 uM preincubated with NADPH and measured up to 30 mins by LC-MS/MS analysis. In kind it is ADME, microsome.
Series [4] is described as follows: Intrinsic clearance in mouse liver microsomes at 0.5 uM preincubated with NADPH and measured up to 30 mins by LC-MS/MS analysis. It is filed as ADME, microsome.
In series [5] the test system is HepG2. Nature of the series: Cytotoxicity against human HepG2 cells assessed as effect on membrane permeability after 48 hrs by TOTO-3 iodide-staining based cell health assay. Particulars: HepG2, 48 h. In kind it is ADME.
Series [6] deals with HepG2. Nature of the series: cells. It is filed as ADME, cell-based. The settings on record: Homo sapiens, HepG2, 48 h.
Series [7] can be described thus: physchem. The settings on record: buffer, pH 7.4.
For series [8], the system named is Mycobacterium tuberculosis. Nature of the series: Antibacterial activity against Mycobacterium tuberculosis H37Rv infected in C57BL/6 mouse assessed as reduction in colony forming units administered orally once daily for 8 days starting following day after infection and measured at 24 hrs post last dose relative to untreated control. In kind it is functional. The gist of the method: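 Female C57BL/6 mice, 8−10 weeks old, infected intratracheally with 100 000 CFU of H37Rv. Oral dosing once daily for 8 days began 1 day post-infection. Lungs were harvested 24 h after the last dose, homogenised and plated on 7H11 with 10% OADC and 0.4% charcoal for 18 days at 37 °C. Log10 CFU was fitted to a sigmoidal dose-response curve, and ED99 was defined as a 2-log CFU drop versus untreated.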

`FC(F)(F)Oc1ccc(Oc2ccc(CN3CCC4(CCCCO4)CC3)cc2)cc1`: the IC50 in series [1] was determined as 46.3 µM; in series [5], 43.7 µM; in series [6] it was 38.7 µM. In series [2], the MIC90 is 0.31 µM (≈ 0.131 µg/mL). The CLH in series [3] amounted to 1.7 mL/min/g; in series [4] it was 1.2 mL/min/g. Further, the kinetic solubility at 1 h in series [7] was less than 1 µM.

Take `FC(F)(F)Oc1ccc(Oc2ccc(CN3CCC4(CCNC4)CC3)cc2)cc1`: the IC50 in series [1] came out at 6.6 µM; in series [5], 5.7 µM; in series [6], 4.9 µM. Also, the MIC90 in series [2] is greater than 5 µM. This compound also came in with a solubility (kinetic) at 1 h in series [7] of 117 µM (≈ 47.6 µg/mL).

Take `FC(F)(F)Oc1ccc(Oc2ccc(CN3CCC4(CC3)OCCO4)cc2)cc1`: the concentration for half-maximal inhibition (IC50) came out at 53.8 µM in series [1], 49.8 µM in series [5] and 46.9 µM in series [6]. Moreover, the MIC90 in series [2] was greater than 5 µM. This compound had a kinetic solubility at 1 h in series [7] of 52 µM (≈ 21.3 µg/mL).

In the case of `FC(F)(F)Oc1ccc(Oc2ccc(CN3CCC4(CCCO4)CC3)cc2)cc1`, the IC50 in series [1] came to 141 µM; in series [5], 133 µM; in series [6], 96.9 µM. Further, the MIC90 in series [2] came out at 1.3 µM (≈ 0.53 µg/mL). For the same compound, the values for the CLH in series [3] and in series [4] were 1.5 mL/min/g and 0.6 mL/min/g, respectively.

In the case of `CC(C)(C)c1ccc(CN2CCC3(CC2)OCCCCO3)cc1`, the results for the IC50 in series [1], in series [5] and in series [6] were 170 µM, greater than 200 µM and 166 µM, respectively. For the same compound, the MIC90 in series [2] stood at 5 µM (≈ 1.59 µg/mL). In addition, the CLH turned out to be 4.1 mL/min/g in series [3] and 27 mL/min/g in series [4]. In addition, in series [7], the solubility (kinetic) at 1 h was 194 µM (≈ 61.6 µg/mL).

Consider `FC(F)(F)Oc1ccc(Oc2ccc(CN3CCCCC3)cc2)cc1`, for which the values for the IC50 in series [1], in series [5] and in series [6] were 49.5 µM, 46.3 µM and 44.2 µM, respectively. In series [2], this compound yielded an MIC90 greater than 5 µM. The compound also returned a kinetic solubility at 1 h in series [7] of 156 µM (≈ 54.8 µg/mL).

Regarding `FS(F)(F)(F)(F)c1ccc(CN2CCC3(CC2)OCCc2sccc23)cc1`, in series [2], the MIC90 was 0.14 µM (≈ 0.0596 µg/mL). In addition, the CLH stood at 3 mL/min/g in series [3] and 18.2 mL/min/g in series [4].

Regarding `CN1C(=O)C=CCC12CCN(Cc1ccc(Oc3ccc(OC(F)(F)F)cc3)cc1)CC2`, the IC50 was 36.3 µM in series [1], 29.2 µM in series [5] and 39.4 µM in series [6]. For the same compound, in series [2], the MIC90 was greater than 5 µM. In addition, the kinetic solubility at 1 h in series [7] turned out to be 87 µM (≈ 38.8 µg/mL).

On to `NNC(=O)c1ccncc1`, for which the outcome in series [8] was Active.

As to `O=C1OCCC12CCN(Cc1ccc(Oc3ccc(OC(F)(F)F)cc3)cc1)CC2`, the IC50 in series [1] is greater than 200 µM; in series [5], 75.9 µM; in series [6] it was 74.1 µM. The compound further had an MIC90 in series [2] greater than 5 µM. Further, in series [7], the solubility (kinetic) at 1 h amounted to 121 µM (≈ 51 µg/mL).
